Data: ChEMBL document CHEMBL1138555, “N-acylated and N,N'-diacylated imidazolidine-2-thione derivatives and N,N'-diacylated tetrahydropyrimidine-2(1H)-thione analogues: synthesis and antiproliferative activity” (Eur J Med Chem, 2009)
pIC50: −log10 of the molar value.

Tests used:
[1] = system: MT4; test: Antiproliferative activity against human MT4 cells assessed as reduction of growth by MTT assay; format: functional, cell-based
Procedure, shortened: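 MT-4 lymphoblastoid T cells (ATCC) in RPMI 1640 with 10% FCS, penicillin/streptomycin, checked for mycoplasma. 1 × 10⁴ mock-infected cells per well with serial dilutions from a 100 mM DMSO stock. Incubated 4 days at 37 °C, viable cells counted by MTT. IC50 versus untreated controls by linear regression. Mean of three separate experiments.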

[2] = system: HL-60(TB); test: Growth inhibition of human HL-60(TB) cells after 48 hrs by sulforhodamine B assay; format: functional; conditions: HL-60, 48 h
Procedure, shortened: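 NCI 60-cell-line screen protocol: cells exposed to compound at five 10-fold dilutions from 10^-4 to 10^-8 M for the last 48 h of a 72 h incubation. Sulforhodamine B protein assay estimated viability/growth. GI50 (50% growth inhibition) derived; where not reached or exceeded, reported as greater or less than the highest or lowest concentration tested.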

[3] = system: HOP-92; test: Growth inhibition of human HOP92 cells after 48 hrs by sulforhodamine B assay; format: functional; conditions: HOP-92, 48 h
Procedure, shortened: (§1)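 NCI screen panel. Five 10-fold concentrations from 10^-4 to 10^-8 M. Exposure for the last 48 h of a 72 h incubation. Growth estimated by sulforhodamine B protein assay. GI50 is the concentration giving 50% growth inhibition. Where that level was not reached or was exceeded, the value is given as above or below the highest or lowest concentration tested.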

[4] = system: NCI-H23; test: Growth inhibition of human NCI-H23 cells after 48 hrs by sulforhodamine B assay; format: functional; conditions: NCI-H23, 48 h; procedure, shortened: as §1
[5] = system: NCI-H322M; test: Growth inhibition of human NCI-H322M cells after 48 hrs by sulforhodamine B assay; format: functional; procedure, shortened: as §1
[6] = system: NCI-H460; test: Growth inhibition of human NCI-H460 cells after 48 hrs by sulforhodamine B assay; format: functional; conditions: NCI-H460, 48 h; procedure, shortened: as §1
[7] = system: NCI-H522; test: Growth inhibition of human NCI-H522 cells after 48 hrs by sulforhodamine B assay; format: functional; conditions: NCI-H522, 48 h; procedure, shortened: as §1
[8] = system: HCC 2998; test: Growth inhibition of human HCC2998 cells after 48 hrs by sulforhodamine B assay; format: functional; conditions: HCC 2998, 48 h; procedure, shortened: as §1
[9] = system: HCT-116; test: Growth inhibition of human HCT116 cells after 48 hrs by sulforhodamine B assay; format: functional; conditions: HCT-116, 48 h; procedure, shortened: as §1
[10] = system: HCT-15; test: Growth inhibition of human HCT15 cells after 48 hrs by sulforhodamine B assay; format: functional; conditions: HCT-15, 48 h; procedure, shortened: as §1
[11] = system: HT-29; test: Growth inhibition of human HT-29 cells after 48 hrs by sulforhodamine B assay; format: functional; conditions: HT-29, 48 h; procedure, shortened: as §1
[12] = system: KM12; test: Growth inhibition of human KM12 cells after 48 hrs by sulforhodamine B assay; format: functional; conditions: KM12, 48 h; procedure, shortened: as §1
[13] = system: SW-620; test: Growth inhibition of human SW620 cells after 48 hrs by sulforhodamine B assay; format: functional; conditions: SW-620, 48 h
Procedure, shortened: (§2)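 NCI in vitro panel screen. Compounds tested at five 10-fold dilutions, 10^-4 to 10^-8 M. Cells in 96-well plates were exposed for the last 48 h of a 72 h incubation. Viability/growth was read by sulforhodamine B protein assay. GI50 is the concentration giving 50% growth inhibition. Values beyond the tested range are reported as greater or less than the maximum or minimum concentration.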

[14] = system: SF-268; test: Growth inhibition of human SF268 cells after 48 hrs by sulforhodamine B assay; format: functional; conditions: SF-268, 48 h; procedure, shortened: as §1
[15] = system: SF-295; test: Growth inhibition of human SF295 cells after 48 hrs by sulforhodamine B assay; format: functional; conditions: SF-295, 48 h; procedure, shortened: as §1
[16] = system: SF-539; test: Growth inhibition of human SF539 cells after 48 hrs by sulforhodamine B assay; format: functional; conditions: SF-539, 48 h; procedure, shortened: as §1
[17] = system: U-251; test: Growth inhibition of human U251 cells after 48 hrs by sulforhodamine B assay; format: functional; conditions: U-251, 48 h; procedure, shortened: as §2
[18] = system: LOX IMVI; test: Growth inhibition of human LOXIMVI cells after 48 hrs by sulforhodamine B assay; format: functional; procedure, shortened: as §1
[19] = system: Malme-3M; test: Growth inhibition of human MALME-3M cells after 48 hrs by sulforhodamine B assay; format: functional; procedure, shortened: as §1
[20] = system: M14; test: Growth inhibition of human M14 cells after 48 hrs by sulforhodamine B assay; format: functional; conditions: M14, 48 h; procedure, shortened: as §1
[21] = system: SK-MEL-2; test: Growth inhibition of human SK-MEL-2 cells after 48 hrs by sulforhodamine B assay; format: functional; conditions: SK-MEL-2, 48 h; procedure, shortened: as §1
[22] = system: SK-MEL-28; test: Growth inhibition of human SK-MEL-28 cells after 48 hrs by sulforhodamine B assay; format: functional; conditions: SK-MEL-28, 48 h; procedure, shortened: as §1
[23] = system: UACC-62; test: Growth inhibition of human UACC62 cells after 48 hrs by sulforhodamine B assay; format: functional; conditions: UACC-62, 48 h; procedure, shortened: as §2
[24] = system: IGROV-1; test: Growth inhibition of human IGROV1 cells after 48 hrs by sulforhodamine B assay; format: functional; conditions: IGROV-1, 48 h; procedure, shortened: as §1
[25] = system: OVCAR-3; test: Growth inhibition of human OVCAR-3 cells after 48 hrs by sulforhodamine B assay; format: functional; conditions: OVCAR-3, 48 h; procedure, shortened: as §1
[26] = system: OVCAR-4; test: Growth inhibition of human OVCAR4 cells after 48 hrs by sulforhodamine B assay; format: functional; conditions: OVCAR-4, 48 h; procedure, shortened: as §1
[27] = system: OVCAR-5; test: Growth inhibition of human OVCAR5 cells after 48 hrs by sulforhodamine B assay; format: functional; conditions: OVCAR-5, 48 h; procedure, shortened: as §1
[28] = system: SK-OV-3; test: Growth inhibition of human SKOV3 cells after 48 hrs by sulforhodamine B assay; format: functional; conditions: SK-OV-3, 48 h; procedure, shortened: as §1
[29] = system: 786-0; test: Growth inhibition of human 786-0 cells after 48 hrs by sulforhodamine B assay; format: functional; conditions: 786-0, 48 h; procedure, shortened: as §1
[30] = system: CAKI-1; test: Growth inhibition of human Caki1 cells after 48 hrs by sulforhodamine B assay; format: functional; conditions: CAKI-1, 48 h; procedure, shortened: as §1
[31] = system: RXF 393; test: Growth inhibition of human RXF393 cells after 48 hrs by sulforhodamine B assay; format: functional; conditions: RXF 393, 48 h; procedure, shortened: as §1
[32] = system: SN12C; test: Growth inhibition of human SN12C cells after 48 hrs by sulforhodamine B assay; format: functional; procedure, shortened: as §2
[33] = system: TK-10; test: Growth inhibition of human TK10 cells after 48 hrs by sulforhodamine B assay; format: functional; conditions: TK-10, 48 h; procedure, shortened: as §2
[34] = system: UO-31; test: Growth inhibition of human UO31 cells after 48 hrs by sulforhodamine B assay; format: functional; conditions: UO-31, 48 h; procedure, shortened: as §2
[35] = system: PC-3; test: Growth inhibition of human PC3 cells after 48 hrs by sulforhodamine B assay; format: functional; conditions: PC-3, 48 h; procedure, shortened: as §1
[36] = system: DU-145; test: Growth inhibition of human DU145 cells after 48 hrs by sulforhodamine B assay; format: functional; conditions: DU-145, 48 h; procedure, shortened: as §1
[37] = system: MCF7; test: Growth inhibition of human MCF7 cells after 48 hrs by sulforhodamine B assay; format: functional; conditions: MCF7, 48 h; procedure, shortened: as §1
[38] = system: MDA-MB-231; test: Growth inhibition of human MDA-MB-231 cells after 48 hrs by sulforhodamine B assay; format: functional; conditions: MDA-MB-231, 48 h; procedure, shortened: as §1
[39] = system: MDA-MB-435; test: Growth inhibition of human MDA-MB-435 cells after 48 hrs by sulforhodamine B assay; format: functional; conditions: MDA-MB-435, 48 h; procedure, shortened: as §1
[40] = system: BT-549; test: Growth inhibition of human BT549 cells after 48 hrs by sulforhodamine B assay; format: functional; conditions: BT-549, 48 h; procedure, shortened: as §1

Structure (SMILES)	pIC50 [1]	GI50 [2]	GI50 [3]	GI50 [4]	GI50 [5]	GI50 [6]	GI50 [7]	GI50 [8]	GI50 [9]	GI50 [10]	GI50 [11]	GI50 [12]	GI50 [13]	GI50 [14]	GI50 [15]	GI50 [16]	GI50 [17]	GI50 [18]	GI50 [19]	GI50 [20]	further results
O=CN1CCN(C(=O)c2ccco2)C1=S	5.05	2.8 µM	11.5 µM	16.7 µM	18.5 µM	7.3 µM	4 µM	13.4 µM	10.2 µM	5.6 µM	7.5 µM	5.3 µM	5.5 µM	3.9 µM	21.4 µM	2.5 µM	14.1 µM	3.4 µM	8.3 µM	10.7 µM	GI50 [21]: 16.5 µM; GI50 [22]: 26.2 µM; GI50 [23]: 5 µM; GI50 [24]: 7.5 µM; GI50 [25]: 4.2 µM; GI50 [26]: 18.6 µM; GI50 [27]: 18 µM; GI50 [28]: 26.6 µM; GI50 [29]: 3.3 µM; GI50 [30]: 5.1 µM; GI50 [31]: 3.3 µM; GI50 [32]: 5.3 µM; GI50 [33]: 14.3 µM; GI50 [34]: 4.5 µM; GI50 [35]: 5 µM; GI50 [36]: 2.5 µM; GI50 [37]: 2.7 µM; GI50 [38]: 15.9 µM; GI50 [39]: 6.4 µM; GI50 [40]: 2.3 µM
O=C(c1ccco1)N1CCN(C(=O)c2ccco2)C1=S	5.13	4 µM	12.7 µM	19.5 µM	15.7 µM	3.3 µM	3.1 µM	12.4 µM	7.3 µM	4.1 µM	5 µM	4 µM	5.5 µM	2.7 µM	16.9 µM	3 µM	9 µM	3.4 µM	3.7 µM	7.7 µM	GI50 [21]: 14.2 µM; GI50 [22]: 5.5 µM; GI50 [23]: 3.2 µM; GI50 [24]: 6.7 µM; GI50 [25]: 2.7 µM; GI50 [26]: 15.6 µM; GI50 [27]: 17.8 µM; GI50 [28]: 16 µM; GI50 [29]: 3.3 µM; GI50 [30]: 5.1 µM; GI50 [31]: 3.6 µM; GI50 [32]: 3.5 µM; GI50 [33]: 6.3 µM; GI50 [34]: 3.7 µM; GI50 [35]: 3.9 µM; GI50 [36]: 2.7 µM; GI50 [37]: 3 µM; GI50 [38]: 12.2 µM; GI50 [39]: 4 µM; GI50 [40]: 4.6 µM
O=C(c1cc(Cl)cc(Cl)c1)N1CCN(C(=O)c2cc(Cl)cc(Cl)c2)C1=S	4.89	3.3 µM	3.2 µM	14.8 µM	16.8 µM	20.8 µM	3.7 µM	16.7 µM	16.9 µM	13.5 µM	22.2 µM	10.1 µM	11.1 µM	14.1 µM	19.5 µM	12.8 µM	12.9 µM	3 µM	9.8 µM	11.9 µM	GI50 [21]: 16.1 µM; GI50 [22]: 12.2 µM; GI50 [23]: 15.6 µM; GI50 [24]: 15.3 µM; GI50 [25]: 10.2 µM; GI50 [26]: 18 µM; GI50 [27]: 22.9 µM; GI50 [28]: 15.3 µM; GI50 [29]: 2.9 µM; GI50 [30]: 9.7 µM; GI50 [31]: 12.7 µM; GI50 [32]: 9 µM; GI50 [33]: 10.7 µM; GI50 [34]: 2.3 µM; GI50 [35]: 16.9 µM; GI50 [36]: 10.5 µM; GI50 [37]: 3.1 µM; GI50 [38]: 16.2 µM; GI50 [39]: 9 µM; GI50 [40]: 22.4 µM
